From ChEMBL document CHEMBL1629477, “Efficient synthesis of 6-(hetero)arylthieno[3,2-b]pyridines by Suzuki-Miyaura coupling. Evaluation of growth inhibition on human tumor cell lines, SARs and effects on the cell cycle” (2010)

Tests used:
Type in all cases: functional
MCF7 = assay: Growth inhibition of human MCF7 cells after 48 hrs by sulforhodamine B assay; conditions: MCF7, 48 h
Outline: (§1)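 Cells kept adherent in RPMI-1640 with 5% heat-inactivated FBS, 2 mM glutamine and penicillin/streptomycin at 37 °C, 5% CO₂. Seeded at 1.5 × 10⁵ cells/mL (MCF-7) or 0.75 × 10⁵ cells/mL (A375-C5, NCI-H460), then grown 24 h. Exposed 48 h to five serial dilutions from up to 150 µM, DMSO ≤0.25%. SRB stain, absorbance 492 nm. GI₅₀ is 50% net growth inhibition; three experiments in duplicate; doxorubicin positive control.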

NCI-H460 [1] = assay: Cell cycle arrest in human NCI-H460 cells assessed as accumulation at G1 phase after 48 hrs by flow cytometry
Outline: (§2)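 NCI-H460 cells plated at 0.75 × 10⁵ cells/mL, then exposed 48 h to GI₅₀ or 2 × GI₅₀ concentrations (from the SRB assay). Controls were medium only (blank) and DMSO solvent. Cells were harvested, fixed in 70% ethanol and resuspended in PBS. G1/G0, S and G2/M fractions were read by flow cytometry. Three independent experiments in duplicate, mean ± SD.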

NCI-H460 [2] = assay: Growth inhibition of human NCI-H460 cells after 48 hrs by sulforhodamine B assay; conditions: NCI-H460, 48 h; outline: as §1
A-375 = assay: Growth inhibition of human A375 cells after 48 hrs by sulforhodamine B assay; conditions: A-375, 48 h; outline: as §1
NCI-H460 [3] = assay: Cell cycle arrest in human NCI-H460 cells assessed as accumulation at G2/M phase after 48 hrs by flow cytometry; outline: as §2

COC(=O)c1sc2cc(-c3ccc(-c4cccs4)s3)cnc2c1N
GI50 (MCF7): 1 µM | Activity (NCI-H460 [1]): 15% | GI50 (NCI-H460 [2]): 0.7 µM | GI50 (A-375): > 75 µM

COC(=O)c1sc2cc(-c3ccc(C#N)cc3)cnc2c1N
GI50 (MCF7): > 75 µM | GI50 (NCI-H460 [2]): > 75 µM | GI50 (A-375): > 75 µM

COC(=O)c1sc2cc(-c3ccccc3N)cnc2c1N
GI50 (MCF7): 4.2 µM | GI50 (NCI-H460 [2]): 3.8 µM | GI50 (A-375): 2.5 µM | Activity (NCI-H460 [3]): 12%

COC(=O)c1sc2cc(-c3ccc4ccccc4c3)cnc2c1N
GI50 (MCF7): 50.9 µM | GI50 (NCI-H460 [2]): 43.5 µM | GI50 (A-375): 95.6 µM

COC(=O)c1sc2cc(-c3cnc4ccccc4c3)cnc2c1N
GI50 (MCF7): 9.8 µM | GI50 (NCI-H460 [2]): 9.5 µM | GI50 (A-375): 9.1 µM

COC(=O)c1sc2cc(-c3ccc(C(C)=O)cc3)cnc2c1N
GI50 (MCF7): > 150 µM | GI50 (NCI-H460 [2]): > 150 µM | GI50 (A-375): > 150 µM

COC(=O)c1sc2cc(-c3ccc(C(F)(F)F)cc3)cnc2c1N
GI50 (MCF7): > 150 µM | GI50 (NCI-H460 [2]): > 150 µM | GI50 (A-375): > 150 µM

COC(=O)c1sc2cc(-c3cccnc3)cnc2c1N
GI50 (MCF7): > 112 µM | GI50 (NCI-H460 [2]): > 112 µM | GI50 (A-375): > 112 µM

COC(=O)c1sc2cc(-c3cnc(OC)nc3OC)cnc2c1N
GI50 (MCF7): > 75 µM | GI50 (NCI-H460 [2]): > 75 µM | GI50 (A-375): > 75 µM

COC(=O)c1sc2cc(-c3cccc(N)c3)cnc2c1N
GI50 (MCF7): > 150 µM | GI50 (NCI-H460 [2]): > 150 µM | GI50 (A-375): > 150 µM

COC(=O)c1sc2cc(-c3cnn(C)c3)cnc2c1N
GI50 (MCF7): > 150 µM | GI50 (NCI-H460 [2]): > 150 µM | GI50 (A-375): > 150 µM

COC(=O)c1sc2cc(-c3ccoc3)cnc2c1N
GI50 (MCF7): > 120 µM | GI50 (NCI-H460 [2]): > 120 µM | GI50 (A-375): > 120 µM

COC(=O)c1sc2cc(-c3cncc4ccccc34)cnc2c1N
GI50 (MCF7): 10.7 µM | GI50 (NCI-H460 [2]): 7.7 µM | GI50 (A-375): 10.1 µM

COC(=O)c1sc2cc(-c3ccc(OC)cc3)cnc2c1N
GI50 (MCF7): > 150 µM | GI50 (NCI-H460 [2]): > 150 µM | GI50 (A-375): > 150 µM

COC(=O)c1sc2cc(-c3ccc4c(ccn4C)c3)cnc2c1N
GI50 (MCF7): 23 µM | GI50 (NCI-H460 [2]): 20.3 µM | GI50 (A-375): 21.2 µM

COC(=O)c1sc2cc(-c3ccc(OC)nc3)cnc2c1N
GI50 (MCF7): > 37.5 µM | GI50 (NCI-H460 [2]): > 37.5 µM | GI50 (A-375): > 37.5 µM

COC(=O)c1sc2cc(-c3ccc4ncccc4c3)cnc2c1N
GI50 (MCF7): > 150 µM | GI50 (NCI-H460 [2]): > 150 µM | GI50 (A-375): > 150 µM

COC(=O)c1sc2cc(-c3cccs3)cnc2c1N
GI50 (MCF7): 26.9 µM | GI50 (NCI-H460 [2]): 18 µM | GI50 (A-375): > 150 µM

COC(=O)c1sc2cc(-c3ccsc3)cnc2c1N
GI50 (MCF7): 12.7 µM | GI50 (NCI-H460 [2]): 12.4 µM | GI50 (A-375): 12.1 µM

COC(=O)c1sc2cc(-c3ccc(N)cc3)cnc2c1N
GI50 (MCF7): 108 µM | GI50 (NCI-H460 [2]): 37.1 µM | GI50 (A-375): 80.8 µM

COC(=O)c1sc2cc(-c3cc(OC)cc(OC)c3)cnc2c1N
GI50 (MCF7): 56.6 µM | GI50 (NCI-H460 [2]): 31.8 µM | GI50 (A-375): 82 µM
